Test results: ChEMBL document CHEMBL1154110, “Identification, structure-activity relationships and molecular modeling of potent triamine and piperazine opioid ligands” (Bioorg Med Chem, 2009)

What was measured:
[1] = molecular target: Kappa-type opioid receptor (Cavia porcellus, UniProt P41144); experiment: Displacement of [3H]U69593 from guinea pig kappa opioid receptor by liquid scintillation counting
Outline: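 Receptor membrane suspension incubated with 3 nM [3H]U69,593 as the tritiated competitor. Unlabeled U50,488 served as the kappa standard: it generated a standard curve on every plate and defined nonspecific binding. IC50 values came from dose-response testing.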

[2] = molecular target: Delta-type opioid receptor (Rattus norvegicus, UniProt P33533); experiment: Displacement of [3H]DSLET from delta opioid receptor in rat brain by liquid scintillation counting; assay type: tissue-based
Mu-type opioid receptor = Mu-type opioid receptor (Rattus norvegicus, UniProt P33535); experiment: Displacement of [3H]DAMGO from mu opioid receptor in rat brain by liquid scintillation counting; assay type: tissue-based
Mu-type opioid receptor, sequence (P33535 whole entry): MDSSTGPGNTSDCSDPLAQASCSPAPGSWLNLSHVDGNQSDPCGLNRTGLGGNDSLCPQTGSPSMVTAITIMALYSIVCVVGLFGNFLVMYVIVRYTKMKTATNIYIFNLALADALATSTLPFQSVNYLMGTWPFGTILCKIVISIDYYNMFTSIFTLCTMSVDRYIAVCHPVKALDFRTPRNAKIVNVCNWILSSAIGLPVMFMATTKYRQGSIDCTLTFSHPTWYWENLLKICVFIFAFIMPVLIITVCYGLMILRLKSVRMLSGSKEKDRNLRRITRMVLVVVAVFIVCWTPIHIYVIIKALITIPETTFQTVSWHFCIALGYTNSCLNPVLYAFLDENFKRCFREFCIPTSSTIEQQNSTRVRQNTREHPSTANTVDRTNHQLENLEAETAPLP

Kappa-type opioid receptor, sequence (P41144 whole entry): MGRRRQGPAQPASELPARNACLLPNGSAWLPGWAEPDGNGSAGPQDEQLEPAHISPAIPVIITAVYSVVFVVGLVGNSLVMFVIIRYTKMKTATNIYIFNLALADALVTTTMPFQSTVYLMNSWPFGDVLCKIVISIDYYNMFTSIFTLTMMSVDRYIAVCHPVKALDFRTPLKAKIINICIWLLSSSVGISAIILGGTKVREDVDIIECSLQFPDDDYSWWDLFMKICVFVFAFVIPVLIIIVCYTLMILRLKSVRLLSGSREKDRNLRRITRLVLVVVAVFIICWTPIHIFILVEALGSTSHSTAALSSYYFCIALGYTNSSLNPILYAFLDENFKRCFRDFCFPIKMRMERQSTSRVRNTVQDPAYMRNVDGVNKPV
Delta-type opioid receptor, sequence (P33533 whole entry): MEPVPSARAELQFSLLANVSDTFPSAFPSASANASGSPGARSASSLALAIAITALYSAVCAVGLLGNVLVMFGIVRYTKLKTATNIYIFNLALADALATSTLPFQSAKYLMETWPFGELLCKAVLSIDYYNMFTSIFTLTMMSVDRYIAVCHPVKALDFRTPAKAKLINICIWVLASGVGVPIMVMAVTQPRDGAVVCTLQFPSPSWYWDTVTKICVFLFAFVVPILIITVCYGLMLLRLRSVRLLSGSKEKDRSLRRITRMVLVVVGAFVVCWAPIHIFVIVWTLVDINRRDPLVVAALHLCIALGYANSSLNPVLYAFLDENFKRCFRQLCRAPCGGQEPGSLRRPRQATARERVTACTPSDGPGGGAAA

Q: Which IC50 [1] does the source give for `CNC[C@H](Cc1ccc(O)cc1)N1CCN(CCC2CC3CCC2C3)CC1` (stereo partly specified) here?
A: 0.373 µM

Q: And the IC50 [2]?
A: 1.96 µM

Q: And the IC50 (Mu-type opioid receptor)?
A: 0.167 µM

Q: Which IC50 [1] does the source give for `CNC[C@@H](Cc1ccc(O)cc1)N1CCN(CCCC(C)C)[C@@H](C(C)C)C1` here?
A: > 1 µM

Q: And the IC50 [2]?
A: > 10 µM

Q: And the IC50 (Mu-type opioid receptor)?
A: > 1 µM

Q: What does the source list for `CNC[C@H](Cc1ccc(O)cc1)NC[C@H](Cc1ccc(O)cc1)NCCC1CCCC1`?
A: IC50 [1]: 0.186 µM; IC50 [2]: 2.88 µM; IC50 (Mu-type opioid receptor): 0.17 µM

Q: What does the source list for `CNC[C@@H](Cc1ccc(O)cc1)N1CCN(CCCC2CCCCC2)[C@H](C(C)C)C1`?
A: IC50 [1]: 0.654 µM; IC50 [2]: > 10 µM; IC50 (Mu-type opioid receptor): 0.92 µM

Q: With `CCC[C@H](CNC)NC[C@H](Cc1ccc(O)cc1)NCCC1CC2CCC1C2` (stereo partly specified) as the molecule, how does the IC50 [1] read?
A: 0.333 µM

Q: And the IC50 [2]?
A: > 10 µM

Q: What about the IC50 (Mu-type opioid receptor) of the same molecule?
A: 0.178 µM

Q: Which results are given for `CC(C)(C)CCN1CCN([C@@H](CNCc2ccccc2)Cc2ccc(O)cc2)C[C@@H]1Cc1ccc(O)cc1`?
A: IC50 [1]: 0.387 µM; IC50 [2]: 4.55 µM; IC50 (Mu-type opioid receptor): > 1 µM

Q: Which IC50 [1] does the source give for `CCCC[C@H](CNCc1ccccc1)N1CCN(CC2CCCCCC2)[C@H](Cc2ccc(O)cc2)C1` here?
A: 0.161 µM

Q: And the IC50 [2]?
A: > 10 µM

Q: What about the IC50 (Mu-type opioid receptor) of the same molecule?
A: > 1 µM

Q: `CNC[C@H](Cc1ccc(O)cc1)N1CCN(CCC2CC3CCC2C3)[C@@H](C(C)C)C1` (stereo partly specified) was tested. Which IC50 [1] did it give?
A: 0.374 µM

Q: What about the IC50 [2] of the same molecule?
A: > 10 µM

Q: And the IC50 (Mu-type opioid receptor)?
A: 0.223 µM

Q: Which results are given for `CCC[C@H](CN[C@H](CNC)Cc1ccc(O)cc1)NCCC1CCCC1`?
A: IC50 [1]: 0.097 µM; IC50 [2]: > 10 µM; IC50 (Mu-type opioid receptor): 0.648 µM

Q: With `CC[C@H](C)[C@@H](CNC)N1CCN(CCC2CC3CCC2C3)[C@H](C(C)C)C1` (stereo partly specified) as the molecule, how does the IC50 [1] read?
A: > 1 µM

Q: And the IC50 [2]?
A: > 10 µM

Q: And the IC50 (Mu-type opioid receptor)?
A: > 1 µM

Q: For `CNC[C@H](Cc1ccc(O)cc1)N1CCN(CCc2cccc(C)c2)[C@@H](C(C)C)C1`, which IC50 [1] is on record?
A: > 1 µM

Q: What about the IC50 [2] of the same molecule?
A: > 10 µM

Q: What about the IC50 (Mu-type opioid receptor) of the same molecule?
A: 0.206 µM

Q: Which IC50 [1] does the source give for `CCC[C@H](CNC)NC[C@H](Cc1ccc(O)cc1)NCCC1CCCC1` here?
A: 0.766 µM

Q: And the IC50 [2]?
A: > 10 µM

Q: What about the IC50 (Mu-type opioid receptor) of the same molecule?
A: 0.24 µM

Q: Which IC50 [1] does the source give for `CC(C)CCN1CCN([C@@H](CNCc2ccccc2)C(C)C)C[C@H]1C(C)C` here?
A: > 1 µM

Q: And the IC50 [2]?
A: > 10 µM

Q: What about the IC50 (Mu-type opioid receptor) of the same molecule?
A: > 1 µM

Q: Which results are given for `CCC(C)[C@@H](CNC)N1CCN(CCC23CC4CC(CC(C4)C2)C3)[C@H](C(C)C)C1` (stereo partly specified)?
A: IC50 [1]: 0.119 µM; IC50 [2]: > 10 µM; IC50 (Mu-type opioid receptor): > 1 µM

Q: Which results are given for `CCC[C@H](CNC)NC[C@@H](CCC)NCCC1CC2CCC1C2` (stereo partly specified)?
A: IC50 [1]: > 1 µM; IC50 [2]: > 10 µM; IC50 (Mu-type opioid receptor): > 1 µM

Q: `CCCC[C@H](CNCc1ccccc1)N1CCN(CC(C)C)[C@H](Cc2ccc(O)cc2)C1` was tested. Which IC50 [1] did it give?
A: 0.102 µM

Q: What about the IC50 [2] of the same molecule?
A: > 10 µM

Q: And the IC50 (Mu-type opioid receptor)?
A: > 1 µM

Q: What does the source list for `CC(C)[C@@H]1CN([C@@H](CNCc2ccccc2)C(C)C)CCN1CCC1CCCC1`?
A: IC50 [1]: > 1 µM; IC50 [2]: > 10 µM; IC50 (Mu-type opioid receptor): > 1 µM

Q: For `CNC[C@@H](Cc1ccc(O)cc1)N1CCN(CCC2CC3CCC2C3)CC1` (stereo partly specified), which IC50 [1] is on record?
A: 0.476 µM

Q: And the IC50 [2]?
A: > 10 µM

Q: What about the IC50 (Mu-type opioid receptor) of the same molecule?
A: 0.092 µM

Q: For `CCC[C@H](CNC)NC[C@H](Cc1ccc(O)cc1)NCC1CCC(C)CC1` (stereo partly specified), which IC50 [1] is on record?
A: 1.75 µM

Q: What about the IC50 [2] of the same molecule?
A: > 10 µM

Q: And the IC50 (Mu-type opioid receptor)?
A: 0.225 µM

Q: How did the IC50 [1] turn out when `CNC[C@H](Cc1ccc(O)cc1)N1CCN(CC2CCCCCC2)CC1` was run?
A: 0.093 µM

Q: And the IC50 [2]?
A: > 10 µM

Q: What about the IC50 (Mu-type opioid receptor) of the same molecule?
A: 0.152 µM

Q: Which IC50 [1] does the source give for `CCC[C@H](CNC)NC[C@@H](CCC)NCC1CCCCCC1` here?
A: > 1 µM

Q: What about the IC50 [2] of the same molecule?
A: > 10 µM

Q: What about the IC50 (Mu-type opioid receptor) of the same molecule?
A: > 1 µM

Q: `CNC[C@@H](Cc1ccc(O)cc1)N1CCN(CCCC(C)C)CC1` was tested. Which IC50 [1] did it give?
A: > 1 µM

Q: And the IC50 [2]?
A: > 10 µM

Q: What about the IC50 (Mu-type opioid receptor) of the same molecule?
A: 0.471 µM

Q: `CCC[C@H](CNC)NC[C@@H](CCC)NCCC1CCCC1` was tested. Which IC50 [1] did it give?
A: 0.102 µM

Q: And the IC50 [2]?
A: > 10 µM

Q: What about the IC50 (Mu-type opioid receptor) of the same molecule?
A: > 1 µM

Q: What does the source list for `CCC[C@H](CNC)NC[C@@H](CCC)NCCC12CC3CC(CC(C3)C1)C2`?
A: IC50 [1]: > 1 µM; IC50 [2]: > 10 µM; IC50 (Mu-type opioid receptor): > 1 µM

Q: What does the source list for `CCC[C@H](CNC)NC[C@H](Cc1ccc(O)cc1)NCC1CCCCCC1`?
A: IC50 [1]: 0.439 µM; IC50 [2]: > 10 µM; IC50 (Mu-type opioid receptor): 0.107 µM

Q: For `CNC[C@H](Cc1ccc(O)cc1)NC[C@H](Cc1ccc(O)cc1)NCC1CCC(C)CC1` (stereo partly specified), which IC50 [1] is on record?
A: 0.102 µM

Q: And the IC50 [2]?
A: > 10 µM

Q: And the IC50 (Mu-type opioid receptor)?
A: 0.313 µM

Q: For `CNC[C@H](Cc1ccc(O)cc1)NC[C@H](Cc1ccc(O)cc1)NCCC1CC2CCC1C2` (stereo partly specified), which IC50 [1] is on record?
A: 0.452 µM

Q: And the IC50 [2]?
A: > 10 µM

Q: What about the IC50 (Mu-type opioid receptor) of the same molecule?
A: 0.27 µM

Q: Which IC50 [1] does the source give for `CNC[C@@H](Cc1ccc(O)cc1)N1CCN(CCC2CC3CCC2C3)[C@H](C(C)C)C1` (stereo partly specified) here?
A: 0.23 µM

Q: And the IC50 [2]?
A: > 10 µM

Q: And the IC50 (Mu-type opioid receptor)?
A: 0.336 µM

Q: For `CCC[C@H](CN[C@H](CNC)Cc1ccc(O)cc1)NCCC12CC3CC(CC(C3)C1)C2`, which IC50 [1] is on record?
A: 0.037 µM

Q: What about the IC50 [2] of the same molecule?
A: > 10 µM

Q: And the IC50 (Mu-type opioid receptor)?
A: 0.53 µM

Q: What does the source list for `CNC[C@H](Cc1ccc(O)cc1)NC[C@H](Cc1ccc(O)cc1)NCC1CCCCCC1`?
A: IC50 [1]: 0.022 µM; IC50 [2]: > 10 µM; IC50 (Mu-type opioid receptor): 0.054 µM

Q: Which results are given for `CNC[C@@H](Cc1ccc(O)cc1)N1CCN(CCc2cccc(C)c2)[C@@H](C(C)C)C1`?
A: IC50 [1]: > 1 µM; IC50 [2]: > 10 µM; IC50 (Mu-type opioid receptor): > 1 µM

Q: `CNC[C@@H](Cc1ccc(O)cc1)N1CCN(CC2CCCCCC2)[C@@H](C(C)C)C1` was tested. Which IC50 [1] did it give?
A: > 1 µM

Q: What about the IC50 [2] of the same molecule?
A: > 10 µM

Q: What about the IC50 (Mu-type opioid receptor) of the same molecule?
A: > 1 µM

Q: With `CNC[C@@H](Cc1ccc(O)cc1)N1CCN(CCC2CC3CCC2C3)[C@@H](C(C)C)C1` (stereo partly specified) as the molecule, how does the IC50 [1] read?
A: > 1 µM

Q: And the IC50 [2]?
A: > 10 µM

Q: What about the IC50 (Mu-type opioid receptor) of the same molecule?
A: > 1 µM

Q: For `CC(C)[C@@H]1CN([C@@H](CNCc2ccccc2)C(C)C)CCN1CCc1ccccc1`, which IC50 [1] is on record?
A: > 1 µM

Q: What about the IC50 [2] of the same molecule?
A: > 10 µM

Q: And the IC50 (Mu-type opioid receptor)?
A: > 1 µM

Q: For `CC(C)[C@H](CNCc1ccccc1)N1CCN(CCC2CCCC2)[C@@H](Cc2ccccc2)C1`, which IC50 [1] is on record?
A: > 1 µM

Q: What about the IC50 [2] of the same molecule?
A: > 10 µM

Q: And the IC50 (Mu-type opioid receptor)?
A: > 1 µM

Q: For `CCC[C@H](CN[C@H](CNC)Cc1ccc(O)cc1)NCCC1CC2CCC1C2` (stereo partly specified), which IC50 [1] is on record?
A: 0.017 µM

Q: And the IC50 [2]?
A: 2.1 µM

Q: What about the IC50 (Mu-type opioid receptor) of the same molecule?
A: 0.174 µM

Q: For `CC(C)[C@@H]1CN([C@@H](CNCc2ccccc2)C(C)C)CCN1CCC1CC2CCC1C2` (stereo partly specified), which IC50 [1] is on record?
A: > 1 µM

Q: And the IC50 [2]?
A: > 10 µM

Q: And the IC50 (Mu-type opioid receptor)?
A: > 1 µM

Q: Which IC50 [1] does the source give for `CCC[C@H](CN[C@H](CNC)Cc1ccc(O)cc1)NCC1CCC(C)CC1` (stereo partly specified) here?
A: 0.014 µM

Q: And the IC50 [2]?
A: > 10 µM

Q: And the IC50 (Mu-type opioid receptor)?
A: > 1 µM

Q: What does the source list for `CNC[C@@H](Cc1ccc(O)cc1)N1CCN(CC2CCCCCC2)CC1`?
A: IC50 [1]: 0.223 µM; IC50 [2]: > 10 µM; IC50 (Mu-type opioid receptor): 0.09 µM

Q: Which results are given for `CC[C@H](C)[C@@H](CNC)N1CCN(CCCC2CCCCC2)[C@H](C(C)C)C1`?
A: IC50 [1]: 0.058 µM; IC50 [2]: > 10 µM; IC50 (Mu-type opioid receptor): > 1 µM

Q: `CC(C)[C@H](CNCc1ccccc1)N1CCN(CCC2CC3CCC2C3)[C@@H](Cc2ccccc2)C1` (stereo partly specified) was tested. Which IC50 [1] did it give?
A: > 1 µM

Q: And the IC50 [2]?
A: > 10 µM

Q: What about the IC50 (Mu-type opioid receptor) of the same molecule?
A: > 1 µM

Q: Which IC50 [1] does the source give for `CCC[C@H](CNC)NC[C@@H](CCC)NCC1CCC(C)CC1` (stereo partly specified) here?
A: > 1 µM

Q: What about the IC50 [2] of the same molecule?
A: > 10 µM

Q: What about the IC50 (Mu-type opioid receptor) of the same molecule?
A: > 1 µM
